High-throughput results: PubChem, several laboratories
This is a sample that favours compounds with a hit; in the whole collection about 2.6% have one here.
SENP1 FRET inh: inhibitors of human SENP1 SUMO protease catalytic domain. recombinant SENP1 catalytic domain, CyPet-SUMO1-YPet FRET cleavage. Q9P0U3. actives 0.21% (n = 360,000). inhibition, % at 10 µM;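 active = inhibition at least 30% at 10 µM, raw YFP signal under a set limit, fluorescence ratio 0.5 to 1.5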
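Material: hSENP1 catalytic domain, recombinant; medium: Tris pH 8 with BME, BSA, NP40 and catalase; compound: single concentration of 10 µM compound, 0.5% DMSO final; technique: FRET read of cyan and yellow fluorescence; timing: 50 min enzyme reaction, room temperature, light-protected; reagent: SFCypet-SUMO1-SFYpet substrate at 25 nM; control set: no-enzyme low, enzyme-DMSO high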
SENP7 block: blocks the human protease SENP7; recombinant SENP7, Z-RLRGG-aminoluciferin luminescence, 40 min; inhibition, % at 5 µM; actives 1.5% (n = 330,000); AID 434973;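 active = inhibition above about 50% at the single test dose, limit read from the data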
Platelet DG rel: modulates dense granule release in human platelets. human platelet-rich plasma, SFLLRN dense granule ATP release, luminescence. inhibition, %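 (compounds screened at 7.5 µM in platelet-rich plasma)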. actives 0.22% (n = 300,000). AID 1663;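 active = mean replicate score, as percent of positive control, at or above 50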
SENP8 block-1: inhibitors of human SENP8 protease. Q96LD8. purified SENP8, Z-RLRGG-aminoluciferin cleavage, luminescence. inhibition, % at 10 µM. actives 1.2% (n = 330,000). AID 2540; in the data active = inhibition above about 50%
Target sequence (Q96LD8 whole entry, looked up): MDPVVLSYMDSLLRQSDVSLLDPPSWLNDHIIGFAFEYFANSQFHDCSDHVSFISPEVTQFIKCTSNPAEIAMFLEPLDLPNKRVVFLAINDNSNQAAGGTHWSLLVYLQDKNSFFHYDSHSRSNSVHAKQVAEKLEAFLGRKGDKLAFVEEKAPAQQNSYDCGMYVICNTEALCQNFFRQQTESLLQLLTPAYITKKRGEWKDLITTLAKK
SENP8 block-2: blocks human SENP8 cleavage of Nedd8 substrate; inhibition, % at 20 µM; recombinant SENP8, Nedd8 substrate fluorescence; actives 0.64% (n = 360,000); in the data active = inhibition mostly above about 40%, no sharp cut-off; inactive = mostly below about 27%
SENP6 inh: blocks the human protease SENP6; Q9GZR1; Recombinant SENP6 catalytic domain, aminoluciferin luminescence; inhibition, % at 10 µM; actives 1.8% (n = 330,000); AID 2599;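 active = inhibition above about 50% at the single tested dose, limit read from the data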
SENP8 confirm: confirmation of human SENP8 protease inhibitors | shares compounds with SENP7 block | Recombinant SENP8, Z-RLRGG-aminoluciferin luminescence, 60 min | inhibition, % at 12.5 µM | actives 40% (n = 6,200) | AID 488912;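 active = mean inhibition across replicates above about 50%, limit read from the data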
SENP6 confirm: confirmation of human SENP6 protease inhibitors; AID 488915; inhibition, % at 12.5 µM; shares compounds with SENP7 block; recombinant SENP6, Z-RLRGG-aminoluciferin luminescence; actives 58% (n = 6,200)
SENP7 conf: confirmation of human SENP7 protease inhibitors | inhibition, % at 12.5 µM | shares compounds with SENP7 block | actives 69% (n = 6,200) | recombinant SENP7, Z-RLRGG-aminoluciferin luminescence, 40 min
Casp3 select: selectivity test for SENP inhibitors: human caspase-3 inhibition. shares compounds with SENP7 block. purified caspase-3, Z-DEVD-aminoluciferin luminescence, 60 min. inhibition, % at 12.5 µM. actives 60% (n = 6,200);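 active = mean inhibition above about 50%, limit read from the data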
Target sequence (P42574 28-227 limits assumed): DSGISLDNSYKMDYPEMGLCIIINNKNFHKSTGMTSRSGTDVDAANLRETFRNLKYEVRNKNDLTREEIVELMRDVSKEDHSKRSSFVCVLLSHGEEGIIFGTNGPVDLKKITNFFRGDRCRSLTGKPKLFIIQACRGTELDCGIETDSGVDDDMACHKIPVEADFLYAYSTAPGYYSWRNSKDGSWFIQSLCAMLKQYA
SENP luc ctr: counter-screen for SENP inhibitors: luminescence interference. shares compounds with SENP7 block. Pre-incubated SENP8/Z-RLRGG-aminoluciferin, luciferase luminescence interference. inhibition, % at 12.5 µM. actives 39% (n = 6,200). AID 488919;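 active = mean inhibition above about 50% when retested at one dose, limit read from the data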
Each line names hits and unclear results; the compound was inactive in the other large screens (follow-up assays come after a bar, where shown).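 The calls were made as follows, unless noted: active = mean inhibition above about 50% in the one-dose retest (limit read from the data); inactive = the rest.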

Cc1ccc(NC(=O)NNS(=O)(=O)c2ccc(Br)cc2)cc1	none
COc1cccc(CN(C)C(=O)c2ccc(Cl)c(S(=O)(=O)N3CCCCCC3)c2)c1OC	none (no result: SENP7 block, Platelet DG rel, SENP8 block-1, SENP6 inh)
COc1cc(-c2nc(-c3cccc(C)c3)no2)cc(OC)c1OC	none
COc1ccc(C(=O)Oc2ccc[nH]c2=O)cc1	none
COc1ccc(-c2cc(-c3cc(F)ccc3O)[nH]n2)cc1OC	SENP7 block 82.9, SENP8 block-1 69.3, SENP6 inh 72.0 | SENP8 confirm 86.1 | SENP6 confirm 84.4 | SENP7 conf 95.0 | Casp3 select inactive | SENP luc ctr 82.7
N/C(=N\OC(=O)/C=C/c1ccccc1Cl)c1cccnc1	SENP7 block 51.7 | SENP8 confirm inactive | SENP6 confirm inactive | SENP7 conf inactive | Casp3 select inactive | SENP luc ctr inactive
Cc1cnc(C(=O)NC2CC(C)(C)Cc3c2cnn3-c2cccc(F)c2)cn1 (stereo not drawn)	none
CC(C)C1COC(c2cccc3ccccc23)=N1 (stereo not drawn)	SENP7 block 91.9, SENP8 block-1 89.3, SENP6 inh 95.9 | SENP8 confirm 60.0 | SENP6 confirm 92.0 | SENP7 conf 100.1 | Casp3 select 84.6 | SENP luc ctr inactive
Cc1csc(=O)n1CC(=O)OCC(=O)NC(C)c1ccc(F)cc1 (stereo not drawn)	none (no result: Platelet DG rel)
CCc1ccc2oc(-c3cc(N)cc(C)c3O)nc2c1	SENP7 block 53.6, SENP8 block-1 74.6, SENP6 inh 78.7 (no result: Platelet DG rel) | SENP8 confirm inactive | SENP6 confirm 50.1 | SENP7 conf 77.6 | Casp3 select 58.4 | SENP luc ctr inactive
CC(=O)Nc1cc2c3c(c1)CCC(=O)N3CCC2	none
O=C(COc1ccc(S(=O)(=O)N2CCOCC2)cc1)N1CCc2ccccc2C1	none
Nc1ccc(-c2nc3ccc(N)cc3s2)cc1	SENP7 block 95, Platelet DG rel 54, SENP8 block-1 86, SENP6 inh 95 | SENP8 confirm 92 | SENP6 confirm 92 | SENP7 conf 99 | Casp3 select 93 | SENP luc ctr 90
COc1ccccc1-c1nc(-c2ccccn2)no1	SENP7 block 99, SENP8 block-1 93, SENP6 inh 96 | SENP8 confirm inactive | SENP6 confirm 99 | SENP7 conf 102 | Casp3 select 99 | SENP luc ctr 97
COc1cc2c(cc1OC)-c1cc(NCc3ccccn3)nc(=O)n1CC2	none
COc1ccc2occ(C(=O)c3cccs3)c2c1	SENP7 block 52, SENP6 inh 69 | SENP8 confirm 56 | SENP6 confirm 58 | SENP7 conf 84 | Casp3 select 52 | SENP luc ctr 62
COc1ccc(-c2cc(-c3ccccc3O)[nH]n2)cc1OC	SENP7 block 88.3, SENP8 block-1 78.4, SENP6 inh 79.7 | SENP8 confirm 92.7 | SENP6 confirm 92.5 | SENP7 conf 100.7 | Casp3 select 68.6 | SENP luc ctr 92.6
Cc1cc2nc(-c3ccc[nH]c3=O)[nH]c2cc1C	SENP7 block 97, Platelet DG rel 52, SENP8 block-1 92, SENP6 inh 95 | SENP8 confirm 96 | SENP6 confirm 97 | SENP7 conf 102 | Casp3 select 98 | SENP luc ctr 82
O=C1CC(C(=O)N2CCN(S(=O)(=O)c3cccc(F)c3)CC2)CN1Cc1ccccc1Cl (stereo not drawn)	none
